Source: paper PMC12418302 (Journal of Natural Products, 2025)

What was measured:
zebrafish = conditions: in vivo; cited from earlier work
[1] = molecular target: T1, human neutrophil elastase (Homo sapiens, UniProt P08246); assay: Neutrophil elastase inhibition assay; assay type: biochemical; conditions: dilution series 10 μM to 1 nM; general statement covering both protease assays
T1 sequence (P08246 30-267): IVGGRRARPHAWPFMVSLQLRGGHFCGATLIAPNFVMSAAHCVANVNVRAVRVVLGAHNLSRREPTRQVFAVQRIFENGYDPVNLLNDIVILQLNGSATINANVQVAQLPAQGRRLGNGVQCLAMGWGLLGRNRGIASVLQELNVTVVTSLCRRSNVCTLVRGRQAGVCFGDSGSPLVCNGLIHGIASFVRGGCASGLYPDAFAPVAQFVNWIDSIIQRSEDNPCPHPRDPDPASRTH

α-chymotrypsin = α-chymotrypsin (Bos taurus, UniProt P00766); assay: Chymotrypsin inhibition assay; assay type: biochemical
Method in brief: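 α-Chymotrypsin, added as a 10 U/mL solution in kit assay buffer, was preincubated with test compound from a DMSO dilution series (10 μM to 1 nM) for 15 min at room temperature. A reference micropeptin served as positive control. A working reagent of 1% substrate in assay buffer was added, and fluorescence (ex/em 485/530 nm) was read every 30 s for 30 min. IC50 was calculated from the data.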

chymotrypsin = conditions: read-out: IC50, chymotrypsin inhibition; literature value; cited from earlier work

CCCCCC(=O)N[C@@H](CC(=O)O)C(=O)N[C@H]1C(=O)N[C@@H](CCCN=C(N)N)C(=O)NC2CCC(O)N(C2=O)[C@@H]([C@H](C)CC)C(=O)N(C)[C@@H](Cc2ccc(O)cc2)C(=O)N[C@@H]([C@@H](C)CC)C(=O)O[C@@H]1C (some centres unmarked) [micropeptin K139]
share of the overall mortality attributed to the compound (zebrafish): 52%

Micropeptin 982 (L-Ser) [Compound 2]
inhibitory activity (in words), neutrophil elastase [1]: lacked any inhibitory activity
chymotrypsin inhibitory activity (in words) (α-chymotrypsin; dilution series 10 μM to 1 nM): no inhibition was observed

Micropeptin 996 (D-Gln) [Compound 4]
chymotrypsin inhibition (in words) (α-chymotrypsin; up to a concentration of 10 μM): not active

Microviridin 1777
IC50 (chymotrypsin): 100 nM
